High-throughput results: PubChem BioAssay, several laboratories
Most compounds without a hit are left out; they make up all but 2.6% or so of the library.
Rad51 HR inh = human RAD51 strand exchange inhibitors, primary screen, biochemical, fluorescence; hRad51 DNA strand exchange, fluorescence dequenching; hit rate 0.085% among 200,000; DNA repair protein RAD51 homolog 1 (Homo sapiens), Q06609; inhibition, % at 10 µM;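 active means inhibition above 40% at the single screening dose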;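 further: 0% = DMSO control wells and 100% = blanks with heterologous ssDNA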
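System: human Rad51 nucleoprotein filaments preassembled on unlabelled ssDNA. Reagent: labelled 47-mer dsDNA for strand exchange. Schedule: 30-min compound preincubation and 15-min exchange, both room temperature. Measured by: FRET fluorescence dequenching, excitation 485 nm, emission 520 nm. Read-out: Fluorescence-based percent inhibition, control- and blank-normalised. Benchmarks: plate controls and plate blanks.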
CHT inh = inhibitors of human choline transporter CHT. B-score at 10 µM. CHT-expressing cells, membrane potential dye, choline response; hits give low values. hit rate 0.86% among 310,000. High affinity choline transporter 1 (Homo sapiens), Q9GZV3;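 active means B-score over 3 SD under the library average, and starting fluorescence ratio not unusually high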;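 further: choline stimulus applied at its EC90 after an EC20 pre-addition; B-score computed on integrated fluorescence ratio after choline addition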
Target sequence (Q9GZV3 whole entry, looked up): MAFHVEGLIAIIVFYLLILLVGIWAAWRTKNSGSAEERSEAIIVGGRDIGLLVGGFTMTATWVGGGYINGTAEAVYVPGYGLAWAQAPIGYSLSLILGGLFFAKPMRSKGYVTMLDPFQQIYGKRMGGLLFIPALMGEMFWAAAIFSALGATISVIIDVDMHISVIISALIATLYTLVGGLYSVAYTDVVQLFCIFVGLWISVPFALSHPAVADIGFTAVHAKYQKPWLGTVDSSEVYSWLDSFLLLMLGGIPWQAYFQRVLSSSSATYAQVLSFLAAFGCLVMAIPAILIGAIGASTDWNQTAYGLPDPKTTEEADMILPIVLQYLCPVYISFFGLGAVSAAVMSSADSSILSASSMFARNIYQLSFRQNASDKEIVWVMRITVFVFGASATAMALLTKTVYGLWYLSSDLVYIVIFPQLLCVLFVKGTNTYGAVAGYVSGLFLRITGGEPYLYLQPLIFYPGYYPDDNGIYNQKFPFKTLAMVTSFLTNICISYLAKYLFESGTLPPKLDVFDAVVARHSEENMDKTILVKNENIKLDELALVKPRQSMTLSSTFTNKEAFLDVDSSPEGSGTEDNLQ
Cl transport mod = KCC2 cotransporter modulators, thallium flux, primary screen, cell-based, HEK293 KCC2, FluoZin-2 fluorescence, MLSMR. KCC2 cells, thallium flux FluoZin-2 fluorescence. hit rate 2.2% among 190,000. B-score of Tl+ flux slope (higher = more flux/activation; lower = inhibition) at 10 µM. Solute carrier family 12 member 5 (Homo sapiens), Q9H2X9. AID 1456, 2008;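 active means thallium flux slope and its plate-corrected score both differing from the plate sample mean at a set confidence after two filtering rounds, in either direction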;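 further: slope of fluorescence scaled to starting intensity during 10 to 20 s after thallium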
CHT PAM = CHT positive allosteric modulators, primary screen, cell-based, membrane potential dye, choline EC20; B-score at 10 µM; AID 488977, 2010; CHT-expressing cells; hits give high values; LV-AA mutant CHT in HEK293 cells; High affinity choline transporter 1 (Homo sapiens), Q9GZV3; hit rate 0.49% among 310,000;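 active means initial fluorescence not abnormally high and integrated response B-score, plate-corrected, over 3 SD above library mean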
KCC2 sec1 = KCC2 modulators in sodium-free buffer, confirmation, cell-based, HEK293 KCC2, thallium flux, secondary assay; FluoZin2 fluorescence; hits give high values; normalised thallium flux (F/F0 slope) at 10 µM; hit rate 15% among 3,700; shares compounds with Cl transport mod;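 active means thallium flux slope above the same plate's solvent-only control mean plus 3 SD; inconclusive means the two replicate wells disagree; inactive means no significant difference from solvent-only control wells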
KCC2 bumet counter = thallium flux persisting under bumetanide in KCC2 cells, confirmation, counter-screen for KCC2 modulator project, cell-based, HEK293 KCC2, FluoZin2, secondary assay 3; shares compounds with Cl transport mod; HEK293-KCC2 + bumetanide/ouabain; hits give high values; normalized thallium flux at 10 µM; hit rate 49% among 3,700;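 active means thallium entry rate above the same plate's blocked-transporter control wells by more than 3 SD; inconclusive means the two repeat wells disagree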;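 further: raw slope of fluorescence over initial fluorescence between 10 and 20 s after thallium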
KCC2 secondary2 = KCC2 modulators without ouabain present, confirmation, cell-based, HEK293 KCC2, thallium flux, FluoZin2, secondary assay 2; normalized thallium flux at 10 µM; shares compounds with Cl transport mod; thallium flux FluoZin2 fluorescence; actives lie on both sides; F/F0 rise rate, 10–20 s post-thallium; hit rate 23% among 3,700;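 active means thallium flux slope more than 3 SD above or below the plate's solvent-only control mean, mostly below; inconclusive means the two repeat wells disagreed; inactive means no significant shift from solvent-only controls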;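 further: raw slope with 0.1% DMSO as baseline and bumetanide as block control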
HEK293 Tl flux = thallium flux modulation in parental HEK cells, confirmation, counter-screen for KCC2 modulator project, cell-based, counterscreen 1; shares compounds with Cl transport mod; HEK293 parental cells, thallium flux FluoZin2, ouabain; baseline-ratio fluorescence slope, 10–20 s after thallium; thallium flux rate (normalised fluorescence) at 10 µM; hit rate 46% among 3,700;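 active means thallium flux rate significantly above the same plate's solvent-only control wells, beyond their mean plus 3 SD; inconclusive means the two replicate wells gave conflicting results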
KCC2 ouabain = KCC2 inhibitors and activators, ouabain retest, confirmation, HEK-KCC2 cells | shares compounds with Cl transport mod | HEK293-KCC2, thallium flux FluoZin2 fluorescence; bidirectional: low = inhibitor, high = activator | raw Tl+ flux slope (below DMSO = inhibition, above = activation) at 10 µM | hit rate 48% among 3,700 | AID 1717, 2009;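 active means thallium flux slope beyond 3 SD from same-plate DMSO control mean in most replicates, usually higher, sometimes lower; inconclusive means repeat tests gave conflicting results; inactive means no significant difference from controls in most replicates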;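 further: slope of initial-normalized fluorescence between seconds 10 and 20 after thallium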
HEK293 Tl flux2 = native HEK Tl+ uptake effects, second counter-screen – HEK cells, counterscreen 2, counter-screen for KCC2 modulator project, confirmation | shares compounds with Cl transport mod | HEK293 parental, thallium flux FluoZin-2 fluorescence slope | thallium flux slope at 10 µM | hit rate 33% among 3,700 | AID 1718, 2009;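 active means thallium flux slope above the same plate's solvent-control mean plus 3 SD in both duplicate wells; inconclusive means duplicate wells that disagreed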;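 further: run without ouabain in cells lacking the KCC2 cotransporter; slope of fluorescence scaled to its starting value between 10 and 20 s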
* hit, by the source's call; i = inactive; ? = inconclusive; / = not tested or not shown.

SMILES	Rad51 HR inh	CHT inh	Cl transport mod	CHT PAM	KCC2 sec1	KCC2 bumet counter	KCC2 secondary2	HEK293 Tl flux	KCC2 ouabain	HEK293 Tl flux2
CCC1(c2ccccc2)NC(=S)N(c2ccc(C)cc2)N1 (stereo not drawn)	-4	i	78*	i	0.031*	0.1*	0.073*	0.093*	0.092*	0.091*
O=C(NC(=S)Nc1cccc2ncccc12)c1ccco1	18	i	13*	i	?	0.032*	?	0.021*	0.028*	0.023*
Cc1ccc(-c2c(C(=O)N/N=C/c3c[nH]c4ccccc34)nnn2-c2nonc2N)cc1	/	i	/	i	/	/	/	/	/	/
CCOC(=O)COc1ccc(/C=C2\NC(=S)N(CC)C2=O)cc1	10	i	-6.2*	i	0.0068	0.011*	0.029	0.0066	0.014*	0.01
CCN(CC)c1ccc(C(=O)Nc2cccc(F)c2)cc1	-1	i	-3.3*	i	0.018	0.0038	0.027	?	0.014	0.0094
COc1ccccc1NC(=S)N/N=C/c1cccc(C)c1	3	i	5.5*	i	0.011	0.016*	0.034	0.012*	0.026	0.011
Cn1cc(SCC(=O)N2CCN(c3ccccc3)CC2)c2ccccc21	/	i	-5.2*	i	0.0063	0.005	0.023*	0.0069	0.014*	0.0095
O=C(Nc1ccn(-c2ccccc2)n1)c1ccc(S(=O)(=O)N2CCCCCC2)cc1	0	i	/	i	?	0.0041	0.029	0.0072	0.016*	0.011
CC(C#N)Sc1nnc(-c2ccccc2F)n1C1CC1 (stereo not drawn)	/	i	/	i	/	/	/	/	/	/
Cc1cc(=O)n(Cc2ccc(OC(C)C)cc2)c(=S)[nH]1	0	i	/	i	?	0.015*	0.032	0.016*	?	0.012
CC(C)Cn1cc(C(=O)N2CCN(c3ccccn3)CC2)c2c3ccccc3n(C)c2c1=O	-3	i	/	i	0.009	0.0059	0.03	0.0068	0.034	0.01
O=C(Nc1nc(-c2ccccn2)cs1)C1CC(=O)N(c2ccc3c(c2)OCCO3)C1 (stereo not drawn)	-15	i	-3*	i	0.0072	0.0078	0.029	0.0075	0.018*	0.011*
CCOC(=O)c1cc2c(nc1NC(=S)NCc1ccccc1)CCCC2	-4	i	5.2*	i	0.0073	0.03*	0.039*	0.038*	0.063*	0.018*
CCC1CCCCN1C(=S)NC(=O)c1cccc([N+](=O)[O-])c1 (stereo not drawn)	/	i	/	i	/	/	/	/	/	/
Cc1cc(NC(=O)CSc2nc(C(C)C)nc3sc(C)c(C)c23)no1	-4	i	9.3*	i	?	0.034*	0.038	0.017*	?	0.012*
N#Cc1nc(-c2cccc3ccccc23)oc1NCCN1CCOCC1	/	i	-1.1	i	/	/	/	/	/	/
COc1cccc(C2=CC(=O)CCC2)c1OC	-5	i	/	i	/	/	/	/	/	/
Cc1ccccc1C(=O)Nc1ccccc1C(=O)N/N=C\c1ccco1	1	i	0.27	i	/	/	/	/	/	/
CCOc1ccccc1N1CCN(c2nc3ccccc3nc2C(C#N)C(=O)OC)CC1 (stereo not drawn)	-4	i	/	i	0.0058	0.0042	0.029	0.0068	0.018	0.01
CCCCC(=O)NC(=S)NNC(=O)c1ccc(OC)cc1	/	i	27*	i	0.021*	0.053*	0.035	?	0.039*	?
CN(C)CC(O)COc1cccc(OCC(O)CN(C)C)c1 (stereo not drawn)	/	i	/	i	0.0075	0.0044	0.031	0.0079	0.02	0.01
O=C(Nc1cccc2ccccc12)N1CCN(c2ncccn2)CC1	19	i	-4.1*	i	0.011	?	0.033	0.0084	0.018	0.011
COc1cccc(C2Oc3ccccc3C3CC(c4cccs4)=NN32)c1 (stereo not drawn)	-23	i	6.5*	i	0.017	0.019*	0.032	0.013*	0.02	0.016*
O=C(Cc1coc(-c2ccc(F)cc2)n1)Nc1ccccc1	-2	i	-3.8*	i	0.01	0.0057	?	0.0068	0.035*	0.0098
CC1Cc2ccccc2N1CC(=O)Nc1ccc(S(=O)(=O)N(C)C)cc1 (stereo not drawn)	-7	i	-3.9*	i	0.0083	0.007	0.029	0.0076	0.022	?
SMILES	Rad51 HR inh	CHT inh	Cl transport mod	CHT PAM	KCC2 sec1	KCC2 bumet counter	KCC2 secondary2	HEK293 Tl flux	KCC2 ouabain	HEK293 Tl flux2
COc1ccc(CNC(=O)c2csnn2)cc1	5	i	/	i	/	/	/	/	/	/
CCC(C(=O)Nc1nc(C)c(C(=O)OC)s1)c1ccccc1 (stereo not drawn)	13	i	0.62	i	/	/	/	/	/	/
CCCCn1c(N)c(N(CCOC)C(=O)CN2C(=O)c3ccccc3C2=O)c(=O)[nH]c1=O	/	i	/	i	/	/	/	/	/	/
Brc1cccc(-c2cnc3n2CCCCC3)c1	4	i	/	i	0.0093	0.0056	0.033	0.0038	0.019	0.011
CCOC(=O)c1cc(C(C)=O)c(=O)[nH]c1C	-11	i	0.93	i	/	/	/	/	/	/
CC(=O)Nc1ccc(S(=O)(=O)Nc2ccccc2C(=O)N2CCCC2)cc1	/	i	/	i	/	/	/	/	/	/
O=C(Nc1cc(S(=O)(=O)N2CCCCC2)ccc1Cl)c1ccccc1NS(=O)(=O)c1ccc(F)cc1	/	i	-4.8*	i	0.0083	0.0065	?	0.0056	?	0.0091
COC(=O)c1ccc(CSc2nc3ccccc3c(=O)n2CC(C)C)o1	-2	i	7.6*	i	0.0074	0.018*	0.035	0.017*	?	0.017*
Clc1cccc(Cl)c1C[n+]1cccc2ccccc21	/	i	/	i	/	/	/	/	/	/
COc1ccc(N(C(=O)c2ccco2)C(C(=O)NC2CCCC2)c2cc(OC)c(OC)c(OC)c2)cc1 (stereo not drawn)	/	i	/	i	/	/	/	/	/	/
